The list is not random: actives were taken first. Their share in the collection is about 3.1%.
ABHD5 PLIN5 PPI = inhibitors of human ABHD5-perilipin-5 interaction; Q00G26+Q8WTS1; Split G. princeps luciferase complementation, luminescence, 4 h; inhibition, % at 4 µM; actives 0.78% (n = 360,000); AID 602281;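 active = inhibition above the mean inhibition across every tested compound plus 3 SD, cut at about 22% in these data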;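 also: 0% = DMSO only wells and the 100% control is not disclosed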
UHRF1 MBD2 ctr = human UHRF1 methylated DNA binding inhibitors; Q96T88; actives 0.75% (n = 370,000); inhibition, % at 4.4 µM; AID 687016; UHRF1 binding to methylated oligo, TR-FRET; in the data active = inhibition above about 21%;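 also: UHRF1 SRA domain binding a hemimethylated CpG hairpin DNA probe; 0% = median of test compound wells and 100% = reference inhibitor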
PRMT1 FP inh = PRMT1 (human) inhibition, primary screen; Q99873; recombinant PRMT1, activity-based probe fluorescence polarization; inhibition, % at 2.79 µM; actives 1.3% (n = 370,000); AID 652257;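 active = inhibition above about 21% made by adding two undisclosed values, limit read from the data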
MBD2 inh = inhibitors of human MBD2 binding to methylated oligonucleotide; Q9UBB5; TR-FRET; inhibition, % at 4.4 µM; actives 0.31% (n = 370,000); in the data active = inhibition above about 13%
RBBP9 inh = blocks human serine hydrolase RBBP9; O75884; recombinant RBBP9, FP-Rh probe fluorescence polarization; inhibition, % at 7.94 µM; actives 0.2% (n = 220,000); AID 1515;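 active = inhibition above the campaign mean of all tested compounds plus 3 SD, cut at about 14% in these data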;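 also: plate controls were DMSO wells with RBBP9 for no effect and wells lacking RBBP9 protein for full effect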
Target sequence (O75884 whole entry, looked up): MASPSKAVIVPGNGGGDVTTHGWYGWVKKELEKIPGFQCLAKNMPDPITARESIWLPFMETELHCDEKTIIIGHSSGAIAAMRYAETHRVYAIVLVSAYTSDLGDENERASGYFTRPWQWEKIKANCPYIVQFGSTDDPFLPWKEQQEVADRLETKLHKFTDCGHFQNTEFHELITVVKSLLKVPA
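Measured by: FP readout at 525/598 nm; material: recombinant human RBBP9; also added: Serine-hydrolase probe FP-Rh, 375 nM pre-mixing; medium: Tris buffer pH 8.0, NaCl, Pluronic; replication: one well per compound; doses: one concentration, 7.94 µM nominal, 0.794% DMSO; timing: preincubation 30 min plus labeling 45 min at 25 °C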
LEDGF integ inh = blocks HIV-1 LEDGF/p75-dependent DNA integration; TR-FRET IN-LEDGF/p75 DNA integration, Eu/Cy5; inhibition, % at 3.7 µM; actives 0.64% (n = 370,000);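 active = inhibition above the screen-wide mean plus 3 SD, cut at about 13% in these data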;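 also: signal is the Cy5 over europium emission ratio at 671 and 618 nm; 0% = plate median of compound wells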
ABHD5-PLIN5 conf = confirmation of human ABHD5-PLIN5 interaction inhibitors | shares compounds with ABHD5 PLIN5 PPI | biochemical ABHD5-PLIN5 interaction, luminescence | inhibition, % at 4 µM | actives 67% (n = 2,200); in the data active = inhibition above about 23%;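 also: 0% = DMSO vehicle wells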
HNF4 counter = active in HNF4 split-luciferase counter-screen for ABHD5-PLIN5 inhibitors. HNF4 dimerization, luminescence, biochemical. shares compounds with ABHD5 PLIN5 PPI. actives 77% (n = 2,200). inhibition, % at 4 µM;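 active = mean inhibition across replicate wells exceeding the computed hit threshold, cut at about 13% in these data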;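 also: light from luciferase halves that rejoin when HNF4 fusion proteins dimerize; 0% = DMSO only wells and the 100% control is not given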
* = called active by the depositor; . = not tested or not shown; ! = a repeat was not active.

SMILES	ABHD5 PLIN5 PPI	UHRF1 MBD2 ctr	PRMT1 FP inh	MBD2 inh	RBBP9 inh	LEDGF integ inh	ABHD5-PLIN5 conf	HNF4 counter
COc1ccc(NC(=O)C(c2cccc3ccccc23)n2c(=O)c(-c3ccco3)nc3ccccc32)cc1 (configuration not stated)	25.9*	-3.0	1.0	-0.9	.	-1.8	23.0*	2.9
C#CCNC(=O)C[C@@H]1C[C@@](CCC(=O)OCC)(C(=O)OCC)C2=CCCCN2C1=O	.	-2.2	6.2	4.5	.	0.4	.	.
C=C[C@]1(C)C[C@@H](OC(=O)CSCCN(CC)CC)[C@]2(C)C(C)CC[C@]3(CCC(=O)[C@H]32)[C@@H](C)[C@@H]1O (some centres not stated)	23.4*!	0.6	-0.1	-0.5	.	-3.4	33.1*	1.0
CCN(c1ccccc1)S(=O)(=O)c1ccc(NC(=O)c2nc(S(C)(=O)=O)ncc2Cl)cc1	77.5*	.	.	.	.	.	89.0*	104.2*
O=C(Nc1nc2ccccc2s1)c1cc(-c2ccco2)nc2ccccc12	27.1*	0.2	9.1	3.6	-15.9	5.1	22.2*	13.8*
O=C(/C=C/c1ccncc1)c1ccc2c(c1)OCCO2	59.5*	-3.2	5.4	-2.3	-5.6	-0.1	77.7*	74.2*
CCCCc1c(-c2ccc(F)cc2F)ncn1CCc1ccccc1OC	-5.4	11.1	1.0	6.8	.	5.3	.	.
Clc1cccc(Cc2c(-c3cccc(Cl)c3)nc3ccc(Br)cn23)c1	-12.6	3.4	3.0	4.6	.	-3.0	.	.
COc1ccc(-c2nc(CN3CCN(c4cc(C)nc(C)c4)CC3)c(C)o2)c2ccccc12	25.3*	2.8	2.1	-0.7	-5.7	-5.0	11.9	0.7
CCn1nc([N+](=O)[O-])c(C(C#N)c2nc3ccccc3n2C)c(Cl)c1=O (configuration not stated)	7.4	-3.6	2.4	-3.4	2.6	-1.5	.	.
Cc1nnc(NC(=O)c2nc(S(=O)(=O)Cc3ccccc3)ncc2Cl)s1	33.8*	-0.1	3.0	2.0	.	-0.8	70.6*	51.2*
COC(=O)C1CN(Cc2ccc(Cl)cc2)CCS(=O)(=O)N1Cc1cn(Cc2ccccc2)nn1 (configuration not stated)	.	9.0	0.4	3.7	.	2.4	.	.
N#CCc1c(C#N)c(N)nc(N2CCN(Cc3ccc4c(c3)OCO4)CC2)c1C#N	26.0*	-2.7	18.8	-8.0	-6.4	-0.3	1.9	7.3
CC1(C)CC(=O)C(C(C2=C(O)CC(C)(C)CC2=O)c2ccc(Br)s2)C(=O)C1 (configuration not stated)	67.0*	4.2	21.0	4.3	-7.0	0.8	91.5*	97.3*
CC1(C)Cc2c(C#N)c(NC3CCCCC3)nc(-c3ccco3)c2CO1	34.2*	.	.	.	-6.4	.	32.9*	41.1*
COc1cccc(CNC(=O)Cn2c(-c3ccccc3)cc(C(C)=O)c2C)c1OC	.	0.8	-5.4	-0.4	.	4.6	.	.
Cc1cc(-n2c(C)cc(C(=O)CCl)c2C)no1	2.2	-1.2	3.0	3.9	-8.4	-1.5	.	.
COc1ccc(C(C(=O)N(C)C2CCCC2)N(Cc2ccc(F)cc2)C(=O)c2csc(N3CCOCC3)n2)cc1OC (configuration not stated)	.	0.5	3.1	0.1	.	-2.9	.	.
COc1ccc(N2C[C@@]3(O)CC[C@@H](O)[C@@H](OC)[C@@H]3[C@@]2(C)[C@H](O)CC=C(C)C)cc1	.	-2.4	1.6	4.2	.	4.7	.	.
O=c1c(C(c2ccc(O)cc2)c2c(O)nc3n(c2=O)CCS3)c(O)nc2n1CCS2	53.1*	4.2	19.3	1.3	3.5	0.3	89.5*	79.3*
CCC(=O)Nc1cccc(C(=O)/C=C/c2cccs2)c1	32.8*	-0.4	5.7	-2.6	-13.1	-1.6	48.9*	37.3*
O=c1c2ccccc2sc2nc(C3CCCCC3)n(Cc3ccco3)c(=O)c12	26.4*	6.3	17.9	5.5	-20.6	0.1	36.5*	42.6*
Cc1c(Cl)ccc2c(C(=O)NCCN3CCCCC3)cc(-c3ccccn3)nc12	21.7	-18.0	0.3	1.4	-9.1	4.4	.	.
COc1ccccc1/C=C/C=N/n1c(-c2ccc(F)cc2)n[nH]c1=S	52.3*	4.1	11.7	1.3	-10.0	-5.0	-14.1	-8.3
CCn1c(=N)n(CC(O)c2ccco2)c2ccccc21 (configuration not stated)	4.0	1.1	3.4	4.8	-0.1	-2.2	.	.

High-throughput results (PubChem BioAssay)
